Reference: PubChem BioAssay AID602159 (Southern Research Specialized Biocontainment Screening …, 2011)

Test system: HEp-2 RSV CPE, time of addition, CellTiter-Glo viability
Assay: stage of RSV life cycle blocked in HEp-2 – cell-based, set 2, mechanism study for RSV inhibitor project, late-stage follow-up (AID 602159)
Settings: at 25 µM, stronger effect = higher value
In short: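 Test system: RSV-infected HEp-2 cells / Incubation: compound dosing 1 h pre- to 24 h post-infection, six-day incubation / Doses: single 25 µM compound dose, 0.5% DMSO final / Measure: percent viable cells, compared across compound addition times / Technique: CellTiter-Glo ATP luminescence at day 6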

[1] = measured here: added 1 h before infection
[2] = measured here: added 1 h post infection
[3] = measured here: added 12 h post infection
[4] = measured here: added 24 h post infection

| SMILES | viability (added 21 h post infection) [%] | viability (added at infection) [%] | viability [1] [%] | viability [2] [%] | viability [3] [%] | viability [4] [%] |
| --- | --- | --- | --- | --- | --- | --- |
| COCCCNC(=O)c1ccc(Cn2c(=O)c3ccccc3n(Cc3ccc([N+](=O)[O-])cc3)c2=O)cc1 | 80.1 | 72.1 | 52.3 | 70.2 | 81.9 | 68 |
| CN(C)c1ccc(Cn2c(=O)n(Cc3ccc(C(=O)NCC4COC4)cc3)c(=O)c3ccccc32)cc1 | 96.4 | 91.3 | 90.1 | 91.6 | 73.2 | 78.7 |
| COCCCNC(=O)c1ccc(Cn2c(=O)c3ccccc3n(Cc3ccc(C(C)C)cc3)c2=O)cc1 | 38.8 | 44 | 49.5 | 42.9 | 43.8 | 31.1 |
